Test results published in ChEMBL document CHEMBL4028911, “Discovery of a Small-Molecule Bromodomain-Containing Protein 4 (BRD4) Inhibitor That Induces AMP-Activated Protein Kinase-Modulated Autophagy-Associated Cell Death in Breast Cancer” (J Med Chem, 2017).
The source made the active and inactive calls. The rule behind the calls is not given here.

Experiments:
[1] = target: T1, Bromodomain-containing protein 4 (Homo sapiens, UniProt O60885); test: Inhibition of BRD4 in human MCF7 cells assessed as downregulation of mTOR phosphorylation at ser244 at 1.5 uM measured up to 36 hrs by Western blot analysis; format: cell-based
How it was run: (§1)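 MCF-7 (1.5 μM) or MDA-MB-231 (3 μM) cells treated for indicated times. Adherent and floating cells lysed in RIPA with 1 mM PMSF. Equal protein run on 10-15% SDS-PAGE, blotted to PVDF, blocked in milk or BSA, HRP/ECL detection. β-actin loading control.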

MDA-MB-231 [2] = test: Antitumor activity against human MDA-MB-231 cells xenografted in nude BALB/c mouse assessed as reduction in tumor weight at 25 to 100 mg/kg, ig administered once a day for […] measured every 3 days relative to control; format: functional, organism-based
How it was run: (§2)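 Female BALB/c nude mice, 6-8 weeks, 20-22 g, injected subcutaneously with 5×10^6 MCF-7 or MDA-MB-231 cells. At 100 mm³ tumor volume (V = L×W²/2), split into four groups: 25, 50 or 100 mg/kg intragastric once daily for 24 or 27 days, or vehicle. Tumor volume and body weight measured every 3 days; tumors excised and weighed at end. MCF-7 n=7, MDA-MB-231 n=6 per group.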

[3] = target: T1, Bromodomain-containing protein 4; test: Inhibition of BRD4 in human MDA-MB-231 cells assessed as increase in ATG13 phosphorylation at ser318 at 3 uM up to 36 hrs by Western blot analysis; format: cell-based; how it was run: as §1
[4] = target: AMP-activated protein kinase, AMPK (Homo sapiens) (UniProt P54646+O43741+P54619+Q9UGJ0+Q9Y478+Q13131+Q9UGI9); test: Activation of AMPK (unknown origin) at 1 to 10^6 nM using MBP as substrate after 60 mins in presence of ATP by […] assay
How it was run: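 ADP-Glo luminescent kinase assay; AMPK or ULK1 enzyme, substrate, ATP and compound diluted in 40 mM Tris pH 7.5, 20 mM MgCl2, 0.1 mg/ml BSA, 50 µM DTT. Enzyme (10 ng) mixed with MBP (0.1 µg/µl)/ATP (10 µM) and compound, 60 min at room temperature. ADP-Glo reagent 40 min, then detection reagent 30 min, luminescence read; signal rises with kinase activity.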

[5] = target: T1, Bromodomain-containing protein 4; test: Inhibition of BRD4 in human MCF7 cells assessed as reduction in ULK1 protein expression at 1.5 uM up to 36 hrs by Western blot analysis; format: cell-based; how it was run: as §1
MDA-MB-231 [6] = test: Induction of autophagy in human MDA-MB-231 cells assessed as upregulation of beclin1 expression at 3 uM measured up to 36 hrs by Western blot analysis; format: functional, cell-based
How it was run: (§3)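 MDA-MB-231 cells (DMEM, 10% FBS, 37 °C, 5% CO2) exposed to 3 μM for indicated times. Adherent and floating cells collected, lysed in RIPA with 1 mM PMSF at 4 °C for 1 h. Protein quantified by DC assay, resolved on 10-15% SDS-PAGE, blotted to PVDF, ECL detection.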

MDA-MB-468 = test: Induction of autophagy in human MDA-MB-468 cells assessed as increase in LC3-2 expression expression measured up to 48 hrs by Western blot analysis; format: functional, cell-based
MDA-MB-231 [7] = test: Effect on AKT expression in human MDA-MB-231 cells at 3 uM measured up to 36 hrs by Western blot analysis; format: ADME, cell-based; settings: mda-mb-231, 36 h
How it was run: (§4)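 MCF-7 (1.5 µM) or MDA-MB-231 (3 µM) cells treated for indicated times. Adherent and floating cells lysed in RIPA with 1 mM PMSF, 4°C for 1 h. Equal protein run on 10-15% SDS-PAGE, transferred to PVDF, blocked with milk or BSA, probed with primary then HRP secondary antibodies, ECL detection; β-actin as loading control.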

MDA-MB-231 [8] = test: Antitumor activity against human MDA-MB-231 cells xenografted in nude BALB/c mouse assessed as tumor growth inhibition at 25 to 100 mg/kg, ig administered once a day for 27 days measured every 3 days relative to control; format: functional; how it was run: as §2
Homo sapiens = organism: Homo sapiens; test: Increase in p53 interaction with AMPK in human MCF7 cells at 1.5 uM by co-immunoprecipitation assay; format: cell-based
How it was run: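 Cells left untreated or treated, then lysed in RIPA (40 mM Tris-HCl pH 7.5, 150 mM NaCl, 0.5% NP-40, protease inhibitors, 5% glycerol, 10 mM NaF). Lysates incubated overnight at 4°C with BRD4 or p53 antibodies plus protein A/G beads, washed 3 times, resolved on 10% SDS-PAGE. Blots probed for p53 and AMPKα; inputs checked for BRD4, p53 and AMPKα.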

[9] = target: T1, Bromodomain-containing protein 4; test: Inhibition of BRD4 in human MCF7 cells assessed as induction of AMPKalpha phosphorylation at thr172 at 1.5 uM measured up to 36 hrs by Western blot analysis; format: cell-based; how it was run: as §1
MDA-MB-231 [10] = test: Antitumor activity against human MDA-MB-231 cells xenografted in ig dosed nude BALB/c mouse assessed as tumor growth inhibition administered once a day for 27 days measured every 3 days relative to control; format: functional, organism-based; how it was run: as §2
[11] = target: T1, Bromodomain-containing protein 4; test: Inhibition of BRD4 in human MCF7 cells assessed as downregulation of AKT phosphorylation at ser473 at 1.5 uM measured up to 36 hrs by Western blot analysis; format: cell-based; how it was run: as §1
[12] = target: T1, Bromodomain-containing protein 4; test: Inhibition of BRD4 in human MCF7 cells assessed as increase in ULK1 phosphorylation at ser317 at 1.5 uM up to 36 hrs by Western blot analysis; format: cell-based; how it was run: as §1
[13] = target: T1, Bromodomain-containing protein 4; test: Inhibition of BRD4 interaction with AMPK in human MCF7 cells at 1.5 uM by co-immunoprecipitation assay; format: cell-based
How it was run: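 Cells lysed in RIPA buffer (40 mM Tris-HCl pH 7.5, 150 mM NaCl, 0.5% NP-40, 5% glycerol, 10 mM NaF, protease inhibitors). Lysates incubated overnight at 4 °C with BRD4 or p53 antibody plus protein A/G beads, washed 3 times, resolved on 10% SDS-PAGE and blotted for AMPKα or p53.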

[14] = target: T1, Bromodomain-containing protein 4; test: Inhibition of recombinant human BRD4 bromodomain-2 (342 to 460 residues) expressed in Escherichia coli expression system after 120 mins by TR-FRET assay
MDA-MB-231 [15] = test: Effect on mTOR expression in human MDA-MB-231 cells at 3 uM measured up to 36 hrs by Western blot analysis; format: ADME, cell-based; settings: mda-mb-231, 36 h; how it was run: as §4
Mus musculus = test: Induction of LC3 accumulation in BALB/c mouse xenografted with human MCF7 cells at 100 mg/kg, ig administered once a day for 24 days by Western blot analysis; format: functional, organism-based
How it was run: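 Tumor tissues excised from MCF-7 or MDA-MB-231 xenograft mice were lysed and analysed by western blot for BRD4, c-Myc, LC3 and cleaved caspase-3.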

MDA-MB-231 [16] = test: Induction of autophagy in human MDA-MB-231 cells assessed as increase in LC3-2 expression at 3 uM by Western blot analysis; format: functional, cell-based; settings: TDE = time-dependent effect; how it was run: as §3
MDA-MB-231 [17] = test: Induction of autophagy in human MDA-MB-231 cells assessed as LC3 lipidation at 3 uM in presence of ATG5 siRNA by Western blot analysis; format: functional, cell-based

inhibition [1]: Active | inhibition [3]: Active | Activity [4]: inactive | inhibition [5]: Active | inhibition [9]: Active | inhibition [11]: Active | inhibition [12]: Active | inhibition [13]: Active | IC50 [14]: 930 nM
Compound: Cc1cc(-c2nc3sc4c(c3c(=O)[nH]2)CCN(C)C4)cc(C)c1O
Activity (MDA-MB-231 [2]): Active | Activity (MDA-MB-231 [6]): Active | Activity (MDA-MB-468): Active | Activity (MDA-MB-231 [7]): Non-Toxic | TGI (MDA-MB-231 [8]): 76% | Activity (Homo sapiens): Active | TGI (MDA-MB-231 [10]): Dose-dependent effect | Activity (MDA-MB-231 [15]): Non-Toxic | Activity (Mus musculus): Active | Activity (MDA-MB-231 [16]): Tde | Activity (MDA-MB-231 [17]): inactive
